Measured values: ChEMBL document CHEMBL3792341, “Substituted quinazolinones as kinase inhibitors endowed with anti-fibrotic properties” (Eur J Med Chem, 2016)
The source made the active and inactive calls. The rule behind the calls is not given here.

Key:
[1] = target: Vascular endothelial growth factor receptor 2 (Homo sapiens) (UniProt P35968); test: Inhibition of human KDR using […] as substrate at 1 uM measured after 20 mins at 30 degC by liquid scintillation counting method in presence of [gamma-32P]-ATP
[2] = target: Fibroblast growth factor receptor 1 (Homo sapiens) (UniProt P11362); test: Inhibition of human FGFR1 using myelin basic protein as substrate at 1 uM measured after 20 mins at 30 degC by liquid scintillation counting method in presence of [gamma-32P]-ATP
[3] = target: Tyrosine-protein kinase ABL1 (Homo sapiens) (UniProt P00519); test: Inhibition of human Abl1 using myelin basic protein as substrate at 1 uM measured after 20 mins at 30 degC by liquid scintillation counting method in presence of [gamma-32P]-ATP
[4] = target: Proto-oncogene tyrosine-protein kinase Src (Homo sapiens) (UniProt P12931); test: Inhibition of human Src using myelin basic protein as substrate at 1 uM measured after 20 mins at 30 degC by liquid scintillation counting method in presence of [gamma-32P]-ATP
[5] = target: Platelet-derived growth factor receptor beta (Homo sapiens) (UniProt P09619); test: Inhibition of human PDGFR-beta at 1 uM measured after 20 mins at 30 degC by liquid scintillation counting method in presence of [gamma-32P]-ATP
[6] = target: Serine/threonine-protein kinase mTOR (Homo sapiens) (UniProt P42345); test: Inhibition of human mTOR using PHAS-1 as substrate at 1 uM measured after 20 mins at 30 degC by liquid scintillation counting method in presence of [gamma-32P]-ATP
Homo sapiens = organism: Homo sapiens; test: Inhibition of human PI3K using phosphatidylinositol 4,5-diphosphate as substrate at 1 uM measured after 20 mins at 30 degC by liquid scintillation counting method in presence of [gamma-32P]-ATP
[7] = Reduction of COL1A1 mRNA expression in healthy human HSC cells at 1 uM by RT-PCR analysis; type: functional, cell-based
In short: (§1)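 HSCs or ISEMFs were treated with compound for 24 h. Total RNA was extracted and DNase I-treated, then used for quantitative PCR of the target transcript. Values were normalized to 18S rRNA and relative change was calculated by the ΔΔCT method. Triplicate per isolated cell batch.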

[8] = Reduction of COL1A1 mRNA expression in crohn's disease patient isolated ISEMF at 1 uM by RT-PCR analysis; type: functional; details: Homo sapiens; in short: as §1
[9] = Reduction of COL1A1 mRNA expression in healthy human ISEMF at 1 uM by RT-PCR analysis; type: functional; in short: as §1
[10] = Reduction of FN1 mRNA expression in human HSC cells at 1 uM by RT-PCR analysis; type: functional, cell-based; in short: as §1
[11] = Reduction of FN1 mRNA expression in healthy human ISEMF at 1 uM by RT-PCR analysis; type: functional; in short: as §1
[12] = Reduction of FN1 mRNA expression in crohn's disease patient isolated ISEMF at 1 uM by RT-PCR analysis; type: functional; details: Homo sapiens; in short: as §1
[13] = Reduction of TIMP1 mRNA expression in human HSC cells at 1 uM by RT-PCR analysis; type: functional, cell-based; in short: as §1
[14] = Reduction of TIMP1 mRNA expression in healthy human ISEMF at 1 uM by RT-PCR analysis; type: functional; in short: as §1
[15] = Reduction of TIMP1 mRNA expression in crohn's disease patient isolated ISEMF at 1 uM by RT-PCR analysis; type: functional; details: Homo sapiens; in short: as §1
[16] = Cytotoxicity against human HSC cells assessed as cell viability at 1 uM after 72 hrs by MTT assay; type: cell-based
In short: (§2)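 MTT viability in primary human HSCs or ISEMFs seeded at 2 × 10³ cells/well. Cells were exposed to compound for 72 h, then to MTT 0.50 mg/ml for 4 h. Viability is expressed as % of the respective untreated cells. Triplicate per isolated cell batch.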

[17] = Cytotoxicity against healthy human ISEMF assessed as cell viability at 1 uM after 72 hrs by MTT assay; in short: as §2
[18] = Cytotoxicity against crohn's disease patient isolated ISEMF assessed as cell viability at 1 uM after 72 hrs by MTT assay; details: human; in short: as §2

Sequence of Tyrosine-protein kinase ABL1 (Homo sapiens) (P00519 whole entry): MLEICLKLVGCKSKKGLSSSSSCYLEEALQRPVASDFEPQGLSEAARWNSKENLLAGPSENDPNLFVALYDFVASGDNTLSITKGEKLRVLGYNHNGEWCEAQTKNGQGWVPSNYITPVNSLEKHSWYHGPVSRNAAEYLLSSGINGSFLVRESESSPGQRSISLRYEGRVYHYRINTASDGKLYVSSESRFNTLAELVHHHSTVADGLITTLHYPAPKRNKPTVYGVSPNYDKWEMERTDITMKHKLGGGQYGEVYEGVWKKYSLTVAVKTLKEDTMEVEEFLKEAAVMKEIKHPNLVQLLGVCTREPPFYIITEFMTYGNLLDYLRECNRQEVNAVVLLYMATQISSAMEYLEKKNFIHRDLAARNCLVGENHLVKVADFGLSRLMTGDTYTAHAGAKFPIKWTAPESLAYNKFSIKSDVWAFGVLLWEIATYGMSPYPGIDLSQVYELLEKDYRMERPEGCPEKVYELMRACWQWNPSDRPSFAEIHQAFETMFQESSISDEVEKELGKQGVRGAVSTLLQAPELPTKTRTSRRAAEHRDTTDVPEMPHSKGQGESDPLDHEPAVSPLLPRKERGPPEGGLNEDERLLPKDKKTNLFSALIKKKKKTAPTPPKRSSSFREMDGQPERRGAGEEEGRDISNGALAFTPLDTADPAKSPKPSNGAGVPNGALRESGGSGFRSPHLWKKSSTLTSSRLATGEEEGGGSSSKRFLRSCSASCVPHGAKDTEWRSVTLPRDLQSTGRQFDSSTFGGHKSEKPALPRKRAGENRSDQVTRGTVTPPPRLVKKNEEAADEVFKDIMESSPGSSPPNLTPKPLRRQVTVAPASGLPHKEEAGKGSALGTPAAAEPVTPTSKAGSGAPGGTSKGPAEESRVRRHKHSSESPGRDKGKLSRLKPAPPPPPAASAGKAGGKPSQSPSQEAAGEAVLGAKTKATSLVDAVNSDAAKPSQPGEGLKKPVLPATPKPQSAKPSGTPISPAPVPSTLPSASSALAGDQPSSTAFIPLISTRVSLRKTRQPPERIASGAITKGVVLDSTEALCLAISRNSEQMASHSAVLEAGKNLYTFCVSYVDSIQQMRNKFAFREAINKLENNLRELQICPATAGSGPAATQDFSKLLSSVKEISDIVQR
Sequence of Proto-oncogene tyrosine-protein kinase Src (Homo sapiens) (P12931 2-536 limits assumed): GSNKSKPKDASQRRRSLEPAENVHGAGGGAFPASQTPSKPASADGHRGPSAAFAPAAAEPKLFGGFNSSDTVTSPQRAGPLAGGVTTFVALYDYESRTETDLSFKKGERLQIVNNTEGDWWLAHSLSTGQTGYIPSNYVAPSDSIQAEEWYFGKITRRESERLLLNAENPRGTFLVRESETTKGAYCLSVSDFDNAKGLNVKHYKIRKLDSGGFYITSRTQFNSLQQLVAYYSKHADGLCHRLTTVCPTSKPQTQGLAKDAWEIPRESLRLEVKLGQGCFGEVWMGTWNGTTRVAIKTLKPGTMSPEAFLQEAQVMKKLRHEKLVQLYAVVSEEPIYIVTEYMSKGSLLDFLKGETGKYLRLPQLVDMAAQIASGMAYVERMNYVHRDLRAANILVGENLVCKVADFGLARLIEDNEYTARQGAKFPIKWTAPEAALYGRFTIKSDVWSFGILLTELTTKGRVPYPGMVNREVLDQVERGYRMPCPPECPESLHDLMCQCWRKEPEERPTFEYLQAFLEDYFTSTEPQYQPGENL
Sequence of Fibroblast growth factor receptor 1 (Homo sapiens) (P11362 22-822 limits assumed): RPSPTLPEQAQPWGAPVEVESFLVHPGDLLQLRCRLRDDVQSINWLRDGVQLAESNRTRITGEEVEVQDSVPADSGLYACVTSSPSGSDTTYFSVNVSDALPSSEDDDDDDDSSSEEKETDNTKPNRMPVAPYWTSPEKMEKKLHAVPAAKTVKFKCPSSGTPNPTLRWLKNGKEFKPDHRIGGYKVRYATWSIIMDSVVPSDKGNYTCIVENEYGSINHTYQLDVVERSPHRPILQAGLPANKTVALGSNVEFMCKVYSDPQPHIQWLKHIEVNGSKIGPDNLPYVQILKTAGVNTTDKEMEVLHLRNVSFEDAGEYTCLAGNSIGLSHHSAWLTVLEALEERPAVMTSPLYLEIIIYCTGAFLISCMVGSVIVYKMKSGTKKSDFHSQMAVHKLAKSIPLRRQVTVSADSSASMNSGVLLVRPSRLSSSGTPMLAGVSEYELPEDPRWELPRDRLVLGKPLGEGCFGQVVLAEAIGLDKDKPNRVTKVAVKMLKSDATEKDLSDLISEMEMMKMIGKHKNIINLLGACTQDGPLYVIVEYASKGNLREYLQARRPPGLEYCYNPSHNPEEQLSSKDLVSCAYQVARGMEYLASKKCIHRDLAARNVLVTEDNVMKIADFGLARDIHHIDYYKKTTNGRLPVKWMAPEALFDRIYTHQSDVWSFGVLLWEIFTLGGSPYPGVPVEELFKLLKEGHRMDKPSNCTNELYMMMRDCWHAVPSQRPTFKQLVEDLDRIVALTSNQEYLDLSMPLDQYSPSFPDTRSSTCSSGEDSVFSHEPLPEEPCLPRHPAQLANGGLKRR
Sequence of Platelet-derived growth factor receptor beta (Homo sapiens) (P09619 whole entry): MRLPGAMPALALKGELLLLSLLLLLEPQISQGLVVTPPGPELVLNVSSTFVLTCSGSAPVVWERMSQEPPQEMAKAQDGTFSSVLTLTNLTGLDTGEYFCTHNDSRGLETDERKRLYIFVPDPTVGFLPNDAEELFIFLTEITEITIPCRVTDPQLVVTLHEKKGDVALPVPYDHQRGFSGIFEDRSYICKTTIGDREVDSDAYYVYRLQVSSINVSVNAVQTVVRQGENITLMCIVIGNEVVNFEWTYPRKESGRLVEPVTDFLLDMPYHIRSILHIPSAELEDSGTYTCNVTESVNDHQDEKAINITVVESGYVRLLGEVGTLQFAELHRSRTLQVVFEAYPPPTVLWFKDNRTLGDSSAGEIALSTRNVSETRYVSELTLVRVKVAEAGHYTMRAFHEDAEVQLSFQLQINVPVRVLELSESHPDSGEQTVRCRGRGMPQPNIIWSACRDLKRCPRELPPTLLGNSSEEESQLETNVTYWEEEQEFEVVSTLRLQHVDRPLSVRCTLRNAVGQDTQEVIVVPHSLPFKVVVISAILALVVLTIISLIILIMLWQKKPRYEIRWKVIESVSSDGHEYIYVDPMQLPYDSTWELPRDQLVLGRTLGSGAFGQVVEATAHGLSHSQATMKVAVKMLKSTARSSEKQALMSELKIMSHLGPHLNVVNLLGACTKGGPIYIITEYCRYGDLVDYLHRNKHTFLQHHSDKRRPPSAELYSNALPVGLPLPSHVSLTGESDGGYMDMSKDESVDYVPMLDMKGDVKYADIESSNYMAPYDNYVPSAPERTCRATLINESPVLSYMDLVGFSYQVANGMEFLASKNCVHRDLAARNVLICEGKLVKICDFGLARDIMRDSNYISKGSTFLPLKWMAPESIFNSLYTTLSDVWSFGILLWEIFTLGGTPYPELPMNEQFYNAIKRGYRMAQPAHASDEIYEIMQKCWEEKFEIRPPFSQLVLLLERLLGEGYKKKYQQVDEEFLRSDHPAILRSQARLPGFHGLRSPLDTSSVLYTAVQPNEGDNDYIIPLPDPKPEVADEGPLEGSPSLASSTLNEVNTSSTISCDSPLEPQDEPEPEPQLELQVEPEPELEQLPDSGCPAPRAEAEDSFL
Sequence of Vascular endothelial growth factor receptor 2 (Homo sapiens) (P35968 whole entry): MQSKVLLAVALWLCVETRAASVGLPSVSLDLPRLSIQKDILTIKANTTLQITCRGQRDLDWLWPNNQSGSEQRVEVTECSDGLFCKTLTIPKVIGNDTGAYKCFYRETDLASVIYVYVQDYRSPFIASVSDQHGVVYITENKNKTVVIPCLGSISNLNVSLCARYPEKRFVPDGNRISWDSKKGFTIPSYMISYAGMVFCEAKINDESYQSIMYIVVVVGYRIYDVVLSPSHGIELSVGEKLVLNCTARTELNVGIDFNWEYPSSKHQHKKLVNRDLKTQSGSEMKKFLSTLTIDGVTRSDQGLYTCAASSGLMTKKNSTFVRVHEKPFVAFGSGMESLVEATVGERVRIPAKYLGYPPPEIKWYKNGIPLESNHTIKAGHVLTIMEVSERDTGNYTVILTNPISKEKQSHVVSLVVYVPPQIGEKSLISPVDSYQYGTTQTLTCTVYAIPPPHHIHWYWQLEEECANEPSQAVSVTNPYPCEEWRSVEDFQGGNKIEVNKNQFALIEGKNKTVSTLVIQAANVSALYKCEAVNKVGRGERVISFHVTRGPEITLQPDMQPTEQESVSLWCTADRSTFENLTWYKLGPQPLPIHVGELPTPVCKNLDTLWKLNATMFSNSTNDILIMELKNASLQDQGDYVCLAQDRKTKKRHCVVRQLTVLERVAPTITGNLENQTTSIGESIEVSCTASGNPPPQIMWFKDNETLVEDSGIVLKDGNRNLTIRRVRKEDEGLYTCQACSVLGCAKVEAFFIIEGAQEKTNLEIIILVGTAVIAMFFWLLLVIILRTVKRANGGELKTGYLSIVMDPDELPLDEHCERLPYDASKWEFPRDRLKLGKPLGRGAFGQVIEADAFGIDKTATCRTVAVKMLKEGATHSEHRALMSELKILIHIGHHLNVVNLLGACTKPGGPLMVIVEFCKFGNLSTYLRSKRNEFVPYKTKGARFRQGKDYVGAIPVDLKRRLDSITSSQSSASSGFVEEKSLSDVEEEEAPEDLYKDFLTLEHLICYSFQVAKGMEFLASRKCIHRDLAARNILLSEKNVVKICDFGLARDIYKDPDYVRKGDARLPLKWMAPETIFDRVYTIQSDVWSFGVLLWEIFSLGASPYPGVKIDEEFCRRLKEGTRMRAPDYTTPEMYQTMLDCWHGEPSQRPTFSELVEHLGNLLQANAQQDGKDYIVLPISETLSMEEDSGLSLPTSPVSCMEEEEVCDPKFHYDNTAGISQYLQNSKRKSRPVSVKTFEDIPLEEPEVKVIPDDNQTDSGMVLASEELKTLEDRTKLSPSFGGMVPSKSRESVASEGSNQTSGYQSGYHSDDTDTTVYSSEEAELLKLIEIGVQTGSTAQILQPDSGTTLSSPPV

| SMILES | inhibition [1] [%] | inhibition [2] [%] | inhibition [3] [%] | inhibition [4] [%] | inhibition [5] [%] | inhibition [6] [%] | inhibition (Homo sapiens) [%] | Activity [7] | Activity [8] | Activity [9] | Activity [10] | Activity [11] | Activity [12] | Activity [13] | Activity [14] | Activity [15] | Activity [16] | Activity [17] | Activity [18] |
| --- | --- | --- | --- | --- | --- | --- | --- | --- | --- | --- | --- | --- | --- | --- | --- | --- | --- | --- | --- |
| O=c1c2cc3c(cc2ncn1Cc1ccc(-c2ccccc2)cc1)OCO3 | 25 | 6 | 4 | 0 | 4 | 10 | 0 |  |  |  |  |  |  |  |  |  |  |  |  |
| Clc1ccc(Nc2nnc(Cc3ccncc3)c3ccccc23)cc1 [VATALANIB] |  | 31 | 25 | 16 | 72 | 49 | 18 | Active | Active | Active | Active | inactive | Active | Active | inactive | Active | Toxic | Toxic | Toxic |
| O=C(Cn1cnc2cc3c(cc2c1=O)OCCO3)c1ccc(Br)cc1 | 35 | 18 | 0 | 0 | 1 | 23 | 17 | Active | Active | Active |  |  |  |  |  |  | Non-toxic | Non-toxic | Non-toxic |
| COc1cc2ncn(CC(=O)c3ccc(Br)cc3)c(=O)c2cc1OC | 53 | 7 | 0 | 4 | 1 | 17 | 0 |  |  |  | Active | inactive | Active | Active | inactive | Active | Non-toxic | Non-toxic | Non-toxic |
| COc1cc2ncn(Cc3ccc(Br)cc3)c(=O)c2cc1OC | 25 | 14 | 0 | 0 | 0 | 25 | 0 |  |  |  |  |  |  |  |  |  |  |  |  |
| O=c1c2cc3c(cc2ncn1Cc1ccc(-c2ccccc2)cc1)OCCO3 | 45 | 10 | 0 | 5 | 13 | 37 | 25 | Active | Active | Active |  |  |  |  |  |  | Non-toxic | Non-toxic | Non-toxic |
| O=c1c2cc3c(cc2ncn1Cc1ccc(Br)cc1)OCCO3 | 12 | 1 | 0 | 0 | 1 | 13 | 0 |  |  |  |  |  |  |  |  |  |  |  |  |
| COc1cc2ncn(Cc3cccc(-c4ccccc4)c3)c(=O)c2cc1OC | 33 | 13 | 0 | 0 | 4 | 34 | 21 |  |  |  |  |  |  |  |  |  |  |  |  |
| O=c1c2cc3c(cc2ncn1Cc1cccc(Br)c1)OCCO3 | 12 | 7 | 0 | 0 | 0 | 28 | 28 |  |  |  |  |  |  |  |  |  |  |  |  |
| O=c1c2cc3c(cc2ncn1Cc1cccc(-c2ccccc2)c1)OCO3 | 35 | 8 | 0 | 0 | 0 | 0 | 0 | Active | Active | Active |  |  |  |  |  |  | Non-toxic | Non-toxic | Non-toxic |
